“Also recorded” adds a separate entry of the source. Values belong to the substance of their own block, whether it stands above or below them. Ends that are not written are not given here.
Columns and labels:
DMPC vesicle clearance = format: physicochemical; conditions: peptide 100 ng/ml, DMPC 1 mg/ml, PBS, 24 °C, 60 min, absorbance 432 nm
Procedure, shortened: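 Multilamellar DMPC vesicles (1 mg/ml) made by resuspending dried lipid in PBS and vortexing for 5 min. Peptide added to 100 ng/ml final. Absorbance at 432 nm read every 5 s for 60 min at 24 °C with fast shaking to prevent settling. Turbidity compared with a PBS-only control.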

human ABCA1 = human ABCA1 (Homo sapiens, UniProt O95477); assay: Cholesterol efflux, ABCA1 transfected BHK cells; format: cell-based; conditions: ABCA1 expressing BHK cells, 18 h
Procedure, shortened: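 BHK cells stably expressing human ABCA1 labelled 18 h with [3H]cholesterol in DMEM plus 10% fetal calf serum. Cells were washed, then switched to serum-free DMEM with 0.1 mg/ml fatty acid-free BSA. Peptide over a concentration range, or PBS, added for 18 h. Media filtered, cells lysed in 0.1% SDS/0.1 N NaOH, both counted by liquid scintillation. Efflux = media counts/(media + cell counts) × 100.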

isolated human HDL = assay: Isothermal titration calorimetry, binding to HDL; conditions: isolated human HDL injected into peptide, PBS pH 7.4
Procedure, shortened: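 Human HDL isolated by ultracentrifugation. Lipoprotein titrated into cell holding peptide or buffer alone: one small initial injection, then 35 injections, 180 s apart, with heat monitored continuously. Thermograms integrated to binding isotherms.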

[1] = Circular dichroism spectroscopy; format: physicochemical; conditions: 37 °C; for helicity, with TFE: 20% trifluoroethanol
Procedure, shortened: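 Peptides at 0.2 mg/mL (final) in 10 mM phosphate buffer, with or without 20% trifluoroethanol, held at 37 °C. Far-UV spectra recorded from 190 to 240 nm on a spectropolarimeter. Ellipticity in mdeg converted to mean residue ellipticity (deg cm² dmol⁻¹).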

[2] = DMP cross-linking, SDS-PAGE; format: physicochemical; conditions: PBS, DMP:peptide 30:1, 2 h room temperature
Procedure, shortened: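 Homo-bifunctional amine-reactive crosslinker dimethylpimelimidate reacted with peptide at 30:1 molar ratio (crosslinker:peptide) in PBS for 2 h at room temperature. Quenched with 1 M Tris. Products resolved by SDS-PAGE under reducing conditions and stained with Coomassie blue to visualise oligomeric species.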

isolated human LDL = assay: Isothermal titration calorimetry, binding to LDL; conditions: for binding to LDL by ITC: isolated human LDL injected into peptide, PBS pH 7.4
Procedure, shortened: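 Human LDL and HDL isolated by ultracentrifugation. Lipoprotein titrated into a cell holding peptide or buffer alone: one initial injection, then 35 injections spaced 180 s apart. Heat monitored throughout and thermograms integrated to isotherms.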

[3] = test system: lipoproteins in human plasma; assay: Exchangeability of LDL-bound peptide among lipoproteins; conditions: FITC labeled B38 on isolated LDL, then human plasma 1 h at 37 °C, FPLC
Procedure, shortened: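 FITC-labelled peptide co-incubated with isolated human LDL for 1 h at 37 °C. LDL repurified by FPLC to remove unbound peptide, and LDL fractions pooled and concentrated. Peptide-loaded LDL then incubated with PBS or human plasma for 1 h at 37 °C. Transfer of fluorescent peptide to other lipoprotein classes measured.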

human red blood cells = assay: Red blood cell lysis assay; format: cell-based; conditions: human RBCs, 0 – 100 µM, 2 h room temperature, 1% Triton X-100 = 100% lysis
Procedure, shortened: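 Human erythrocytes washed 5 times in PBS with 5% glucose, pH 7.4. Incubated with peptide at 0–100 µM for 2 h at room temperature, then pelleted at 1000×g for 5 min. Supernatant absorbance read at 450 nm. 1% Triton X-100 served as the 100% lysis reference.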

[4] = test system: apoB containing lipoproteins in human plasma; format: binding; conditions: FPLC separation, VLDL plus LDL
Procedure, shortened: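 FITC-labelled peptide incubated with human plasma for 1 h at 37 °C. Separated on two Superose 6 columns in series in Tris buffer (10 mM Tris, 150 mM NaCl, 0.5 mM EDTA, 0.01% azide) at 0.5 mL/min, collecting 0.5 mL fractions. Enzymatic phospholipid assay located VLDL, LDL and HDL. Fluorescence read at ex 485 / em 535 nm. Each peak expressed as percent of total fluorescence.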

BHK cells = assay: Visual cytotoxicity during cholesterol efflux experiments; format: cell-based; conditions: during the cholesterol efflux experiments
cells = conditions: ref [48]; cited from earlier work
[5] = 0.2 mg/mL peptide, 10 mM phosphate buffer

Chain of human ABCA1 (O95477 whole entry): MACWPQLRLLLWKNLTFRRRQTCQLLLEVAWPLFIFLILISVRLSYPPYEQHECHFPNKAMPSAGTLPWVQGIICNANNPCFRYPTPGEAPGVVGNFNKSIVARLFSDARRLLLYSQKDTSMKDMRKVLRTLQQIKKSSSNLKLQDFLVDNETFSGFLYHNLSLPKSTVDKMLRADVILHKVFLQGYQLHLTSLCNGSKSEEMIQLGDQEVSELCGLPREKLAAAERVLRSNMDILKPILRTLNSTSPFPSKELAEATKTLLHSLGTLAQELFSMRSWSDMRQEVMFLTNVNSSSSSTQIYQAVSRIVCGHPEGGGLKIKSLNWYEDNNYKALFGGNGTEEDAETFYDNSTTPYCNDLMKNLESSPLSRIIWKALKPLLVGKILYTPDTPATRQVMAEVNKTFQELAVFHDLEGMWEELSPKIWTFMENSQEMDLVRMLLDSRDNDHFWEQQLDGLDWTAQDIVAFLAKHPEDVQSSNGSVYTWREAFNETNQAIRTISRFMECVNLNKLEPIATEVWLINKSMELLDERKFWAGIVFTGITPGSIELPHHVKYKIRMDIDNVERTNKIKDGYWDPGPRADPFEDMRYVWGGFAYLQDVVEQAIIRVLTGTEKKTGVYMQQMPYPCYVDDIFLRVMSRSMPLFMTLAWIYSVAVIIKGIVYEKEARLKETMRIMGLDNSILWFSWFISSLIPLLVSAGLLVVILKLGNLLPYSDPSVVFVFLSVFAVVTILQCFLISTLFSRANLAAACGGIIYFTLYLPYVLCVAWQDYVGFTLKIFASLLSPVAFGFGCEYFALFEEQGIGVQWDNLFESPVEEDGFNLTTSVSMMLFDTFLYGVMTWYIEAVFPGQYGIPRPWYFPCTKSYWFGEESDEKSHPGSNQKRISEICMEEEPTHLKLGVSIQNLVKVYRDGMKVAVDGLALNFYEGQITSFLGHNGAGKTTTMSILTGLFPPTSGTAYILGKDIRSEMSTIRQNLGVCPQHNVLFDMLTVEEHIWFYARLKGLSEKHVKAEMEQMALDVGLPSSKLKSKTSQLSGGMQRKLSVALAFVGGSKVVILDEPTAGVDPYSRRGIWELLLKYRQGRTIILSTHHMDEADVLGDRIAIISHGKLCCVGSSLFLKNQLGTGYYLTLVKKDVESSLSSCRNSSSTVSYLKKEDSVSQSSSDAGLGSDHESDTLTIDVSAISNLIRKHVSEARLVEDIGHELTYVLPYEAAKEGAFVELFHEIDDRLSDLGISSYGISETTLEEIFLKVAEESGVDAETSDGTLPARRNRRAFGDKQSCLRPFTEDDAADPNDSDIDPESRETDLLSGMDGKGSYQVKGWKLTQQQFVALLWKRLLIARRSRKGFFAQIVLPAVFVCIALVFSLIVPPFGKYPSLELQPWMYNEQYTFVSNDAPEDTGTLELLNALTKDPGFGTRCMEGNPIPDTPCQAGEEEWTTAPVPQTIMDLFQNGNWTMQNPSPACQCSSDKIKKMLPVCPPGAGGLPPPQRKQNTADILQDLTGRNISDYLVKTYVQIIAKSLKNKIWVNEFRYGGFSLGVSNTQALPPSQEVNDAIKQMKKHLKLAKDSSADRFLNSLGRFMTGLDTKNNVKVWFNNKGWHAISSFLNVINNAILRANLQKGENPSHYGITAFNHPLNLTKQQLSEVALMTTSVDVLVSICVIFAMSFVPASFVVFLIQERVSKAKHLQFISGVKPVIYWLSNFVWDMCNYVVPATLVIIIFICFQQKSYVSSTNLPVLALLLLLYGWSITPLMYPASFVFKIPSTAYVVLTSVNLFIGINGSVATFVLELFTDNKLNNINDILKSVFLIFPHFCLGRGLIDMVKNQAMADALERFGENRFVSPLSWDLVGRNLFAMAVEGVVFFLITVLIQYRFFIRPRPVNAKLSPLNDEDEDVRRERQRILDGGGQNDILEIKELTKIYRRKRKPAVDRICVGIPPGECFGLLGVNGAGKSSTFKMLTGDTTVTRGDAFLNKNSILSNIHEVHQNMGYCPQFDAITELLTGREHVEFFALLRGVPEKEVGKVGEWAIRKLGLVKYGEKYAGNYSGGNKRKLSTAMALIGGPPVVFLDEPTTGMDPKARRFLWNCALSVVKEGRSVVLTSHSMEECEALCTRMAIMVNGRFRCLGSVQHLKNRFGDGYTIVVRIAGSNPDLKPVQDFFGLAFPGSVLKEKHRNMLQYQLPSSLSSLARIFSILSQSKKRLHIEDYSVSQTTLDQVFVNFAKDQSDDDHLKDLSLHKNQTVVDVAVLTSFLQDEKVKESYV

Substance: DWLKAFYDKVAEKLKEAFPDWAKAAYDKAAEKAKEAA [5A, reference compound]
solubilization / clearance of DMPC vesicles (DMPC vesicle clearance): rapidly cleared the solution

helicity, with TFE [1, 5]: 38% | secondary structure by CD, aqueous solution ([1]; 10 mM phosphate buffer, no TFE): random coil structure
Substance: EKLKAKLKEGGEKLKAKLKE [FLANK]
cholesterol efflux, ABCA1 cells (human ABCA1): ineffective in promoting cholesterol efflux | binding to HDL by ITC (isolated human HDL): did not appear to bind strongly to either lipoprotein | oligomeric forms in aqueous solution [2]: only found as monomer and dimer in aqueous solution | binding to LDL by ITC (isolated human LDL): did not appear to bind strongly to either lipoprotein | solubilization / clearance of DMPC vesicles (DMPC vesicle clearance): did not solubilize DMPC vesicles

helicity, with TFE [1, 5]: 40% | secondary structure by CD, aqueous solution ([1]; 10 mM phosphate buffer, no TFE): random coil structure
Substance: EKLKAKLKEGGGLSDEAVTSLLPQLIEVSSPGGEKLKAKLKE [B07]

helicity, with TFE [1, 5]: 60% | secondary structure by CD, aqueous solution ([1]; 10 mM phosphate buffer, no TFE): random coil structure
Substance: EKLKAKLKEGGKATLELSPWQMSALVQVHASQPSSFHDFPDLGGEKLKAKLKE [B61]

helicity, with TFE [1, 5]: 43% | secondary structure by CD, aqueous solution ([1]; 10 mM phosphate buffer, no TFE): random coil structure
Substance: EKLKAKLKEGGLNIKRGIISALLVPPETEEAGGEKLKAKLKE [B04]

helicity, with TFE [1, 5]: 59% | helicity, aqueous solution ([1]; 0.2 mg/mL peptide, 10 mM phosphate buffer, no TFE): 40.1% | helicity, with POPC vesicles ([1]; POPC vesicles added (also printed POPS)): 42.4% | secondary structure by CD, with POPC vesicles ([1]; POPC vesicles added): slight increase in helicity | total binding energy for LDL relative to HDL (isolated human LDL; ITC, isolated human LDL vs. HDL): 2.7 times | shape of ITC thermal energy curve (isolated human LDL; binding to lipoprotein particles): U-shaped curve | binding energy in buffer control (isolated human LDL; peptide in buffer control (no LDL)): lack of significant binding energy | concentration above which a small amount of red cell lysis occurs (human red blood cells): above 30 uM | percent of peptide bound to apoB containing lipoproteins [4]: 17%
Substance: EKLKAKLKEGGQELQRYLSLVGQVYSTLVTYISDWWTLGGEKLKAKLKE [B38]
cholesterol efflux, ABCA1 cells (human ABCA1): capable of ABCA1-dependent cholesterol efflux from cells; also recorded: promotes ABCA1 specific cholesterol efflux | binding to HDL by ITC (isolated human HDL): high affinity binding to both isolated HDL and LDL; also recorded: found to bind to high density lipoprotein (HDL) but with lower affinity than LDL | secondary structure by CD, aqueous solution ([1]; 10 mM phosphate buffer, no TFE): α-helical secondary structure; also recorded: formed an α-helix in aqueous buffer | oligomeric forms in aqueous solution [2]: presence of B38 oligomers in aqueous solution | exchangeability between lipoproteins [3]: could exchange between lipoproteins; also recorded: exchangeable between lipoproteins | lipoprotein binding of synthesized HCD peptides (isolated human LDL; ITC, lipoprotein class not specified): showed significant lipoprotein binding capacity | binding to LDL by ITC (isolated human LDL): high affinity binding to both isolated HDL and LDL; also recorded: only peptide with significant binding affinity for LDL | solubilization / clearance of DMPC vesicles (DMPC vesicle clearance): rapidly cleared the solution; also recorded: does not clear DMPC vesicles as rapidly | visual evidence of cytotoxicity (BHK cells): no visual evidence of cytotoxicity was observed

Substance: apoB: large amphipathic protein, structural scaffold of several classes of lipoproteins
cholesterol efflux from cells (cells): does not promote cholesterol efflux from cells

Reference: paper PMC5191920 (Biochimica et biophysica acta, 2016)
